In brackets after ≈: the same amount, converted by molar mass.
Tests used:
Staphylococcus aureus [1] = assay: Antibacterial activity against Quinolone-resistant Staphylococcus aureus CCARM 3505 assessed as reduction in bacterial cell growth incubated for 24 hrs by ELISA; format: functional; settings: CCARM 3505, 24 h
Summary of the method: (§1)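 MICs determined by serial dilution in 96-well microtiter plates. The strain panel included Gram-positive S. aureus strains and multidrug-resistant clinical isolates. Gatifloxacin, moxifloxacin, norfloxacin and oxacillin served as antibacterial positive controls.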

Staphylococcus aureus [2] = assay: Antibacterial activity against Methicillin-resistant Staphylococcus aureus CCARM 3167 assessed as reduction in bacterial cell growth incubated for 24 hrs by ELISA; format: functional; settings: CCARM 3167, 24 h; summary of the method: as §1
Homo sapiens [3] = organism: Homo sapiens; assay: Selectivity ratio of IC50 for human recombinant GST-tagged SHP1 to IC50 for human recombinant GST-tagged PTP1B
[4] = target: T1, Tyrosine-protein phosphatase non-receptor type 11 (Homo sapiens, UniProt Q06124); assay: Inhibition of human recombinant GST-tagged SHP2 (catalytic domain […] residues) expressed in Escherichia coli BL21 (DE3) using pNPP as substrate measured for 2 mins by colorimetric analysis
T1 sequence (Q06124 whole entry): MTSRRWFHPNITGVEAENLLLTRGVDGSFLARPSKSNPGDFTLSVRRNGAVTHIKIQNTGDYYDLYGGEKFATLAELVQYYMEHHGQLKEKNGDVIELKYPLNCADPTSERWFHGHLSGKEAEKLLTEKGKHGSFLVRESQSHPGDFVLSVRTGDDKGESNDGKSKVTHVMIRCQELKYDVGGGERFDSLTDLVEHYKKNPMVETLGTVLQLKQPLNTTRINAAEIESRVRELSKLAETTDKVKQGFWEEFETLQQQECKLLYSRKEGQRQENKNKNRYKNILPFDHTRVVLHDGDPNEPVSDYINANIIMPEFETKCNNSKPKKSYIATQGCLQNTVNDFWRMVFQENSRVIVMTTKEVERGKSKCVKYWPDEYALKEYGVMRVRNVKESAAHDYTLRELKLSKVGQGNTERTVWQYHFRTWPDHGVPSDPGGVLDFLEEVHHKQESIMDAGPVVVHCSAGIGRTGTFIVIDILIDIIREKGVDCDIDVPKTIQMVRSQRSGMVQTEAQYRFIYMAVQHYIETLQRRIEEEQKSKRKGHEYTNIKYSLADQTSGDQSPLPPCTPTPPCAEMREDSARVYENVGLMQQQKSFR
Summary of the method: (§2)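 pNPP hydrolysis assay. IC50 was derived by regression analysis and given as mean ± SD of three replications.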

Homo sapiens [5] = organism: Homo sapiens; assay: Selectivity ratio of IC50 for human recombinant GST-tagged SHP2 to IC50 for human recombinant GST-tagged PTP1B
[6] = target: T2, M-phase inducer phosphatase 2 (Homo sapiens, UniProt P30305); assay: Inhibition of human recombinant GST-tagged CDC25B expressed in Escherichia coli BL21 (DE3) using pNPP as substrate measured for 2 mins by colorimetric analysis; summary of the method: as §2
T2 sequence (P30305 whole entry): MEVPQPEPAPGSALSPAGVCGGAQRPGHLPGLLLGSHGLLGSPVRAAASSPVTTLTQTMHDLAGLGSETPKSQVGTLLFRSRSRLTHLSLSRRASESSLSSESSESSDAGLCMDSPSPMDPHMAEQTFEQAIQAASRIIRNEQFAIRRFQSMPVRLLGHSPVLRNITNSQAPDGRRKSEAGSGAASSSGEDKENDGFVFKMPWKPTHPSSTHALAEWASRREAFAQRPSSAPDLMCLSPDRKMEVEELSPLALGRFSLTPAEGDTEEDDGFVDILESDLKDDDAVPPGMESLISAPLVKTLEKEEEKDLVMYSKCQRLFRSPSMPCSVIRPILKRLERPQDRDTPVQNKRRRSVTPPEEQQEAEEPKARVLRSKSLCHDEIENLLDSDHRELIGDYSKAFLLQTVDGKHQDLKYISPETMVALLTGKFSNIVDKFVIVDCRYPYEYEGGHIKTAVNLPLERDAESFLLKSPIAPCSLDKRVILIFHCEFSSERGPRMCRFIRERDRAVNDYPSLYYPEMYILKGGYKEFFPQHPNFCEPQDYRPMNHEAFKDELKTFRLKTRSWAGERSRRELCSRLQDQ

Pseudomonas aeruginosa = assay: Antibacterial activity against Pseudomonas aeruginosa 2742 assessed as reduction in bacterial cell growth incubated for 24 hrs by ELISA; format: functional; settings: Pseudomonas aeruginosa, 2742, 24 h
Summary of the method: (§3)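 MIC determined by serial dilution in 96-well microtiter plates. Strains used were E. coli 1924 and P. aeruginosa 2742 (Gram-negative), S. mutans 3289 (Gram-positive) and the fungus C. albicans 7535. Gatifloxacin, moxifloxacin, norfloxacin and oxacillin served as antibacterial reference agents, and fluconazole as the antifungal reference.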

Escherichia coli = assay: Antibacterial activity against Escherichia coli 1924 assessed as reduction in bacterial cell growth incubated for 24 hrs by ELISA; format: functional; settings: Escherichia coli, 1924, 24 h; summary of the method: as §3
Staphylococcus aureus [7] = assay: Antibacterial activity against Staphylococcus aureus KCTC503 assessed as reduction in bacterial cell growth incubated for 24 hrs by ELISA; format: functional; settings: KCTC503, 24 h; summary of the method: as §1
Streptococcus mutans = assay: Antibacterial activity against Streptococcus mutans KCTC3289 assessed as reduction in bacterial cell growth incubated for 24 hrs by ELISA; format: functional; settings: KCTC3289, 24 h; summary of the method: as §3
Staphylococcus aureus [8] = assay: Antibacterial activity against Quinolone-resistant Staphylococcus aureus CCARM 3519 assessed as reduction in bacterial cell growth incubated for 24 hrs by ELISA; format: functional; settings: CCARM 3519, 24 h; summary of the method: as §1
Staphylococcus aureus [9] = assay: Antibacterial activity against Staphylococcus aureus RN4220 assessed as reduction in bacterial cell growth incubated for 24 hrs by ELISA; format: functional; settings: RN4220, 24 h; summary of the method: as §1
Staphylococcus aureus [10] = assay: Antibacterial activity against Methicillin-resistant Staphylococcus aureus CCARM 3506 assessed as reduction in bacterial cell growth incubated for 24 hrs by ELISA; format: functional; settings: CCARM 3506, 24 h; summary of the method: as §1
Staphylococcus aureus [11] = assay: Antibacterial activity against Staphylococcus aureus KCTC209 assessed as reduction in bacterial cell growth incubated for 24 hrs by ELISA; format: functional; settings: KCTC209, 24 h; summary of the method: as §1
[12] = target: T3, Tyrosine-protein phosphatase non-receptor type 2 (Homo sapiens, UniProt P17706); assay: Inhibition of human recombinant GST-tagged TCPTP (catalytic domain […] residues) expressed in Escherichia coli BL21 (DE3) using pNPP as substrate measured for 2 mins by colorimetric analysis
T3 sequence (P17706 whole entry): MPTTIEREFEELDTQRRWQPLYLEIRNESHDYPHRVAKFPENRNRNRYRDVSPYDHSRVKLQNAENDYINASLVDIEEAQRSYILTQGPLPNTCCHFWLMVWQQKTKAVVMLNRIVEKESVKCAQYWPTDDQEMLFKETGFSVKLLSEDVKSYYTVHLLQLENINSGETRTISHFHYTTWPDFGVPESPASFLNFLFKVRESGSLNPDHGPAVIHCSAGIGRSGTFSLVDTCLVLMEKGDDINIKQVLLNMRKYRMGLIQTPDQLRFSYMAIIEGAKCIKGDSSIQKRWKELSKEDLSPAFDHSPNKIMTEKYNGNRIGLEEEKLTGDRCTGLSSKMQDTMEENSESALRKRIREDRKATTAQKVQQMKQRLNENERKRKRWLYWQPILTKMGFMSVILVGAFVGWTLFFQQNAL

SMILES	MIC (Staphylococcus aureus [1]) [µg/mL]	MIC (Staphylococcus aureus [2]) [µg/mL]	Ratio IC50 (Homo sapiens [3])	IC50 [4] [nM]	Ratio IC50 (Homo sapiens [5])	IC50 [6] [nM]	MIC (Pseudomonas aeruginosa) [µg/mL]	MIC (Escherichia coli) [µg/mL]	MIC (Staphylococcus aureus [7]) [µg/mL]	MIC (Streptococcus mutans) [µg/mL]	MIC (Staphylococcus aureus [8]) [µg/mL]	MIC (Staphylococcus aureus [9]) [µg/mL]	MIC (Staphylococcus aureus [10]) [µg/mL]	MIC (Staphylococcus aureus [11]) [µg/mL]	IC50 [12] [nM]
O=C(O)C(Cc1c[nH]c2ccccc12)N1C(=O)/C(=C/c2ccc3cc(OCc4ccc(Cl)cc4Cl)ccc3c2)SC1=S (stereo not given)	4 (≈ 6.31 µM)	4 (≈ 6.31 µM)	3 to 6	6930	9 to 10	490	> 64	8 (≈ 12.6 µM)	4 (≈ 6.31 µM)	4 (≈ 6.31 µM)	8 (≈ 12.6 µM)	2 (≈ 3.16 µM)	8 (≈ 12.6 µM)	4 (≈ 6.31 µM)	1830
Cc1ccc(COc2ccc3cc(/C=C4\SC(=S)N(C(Cc5c[nH]c6ccccc56)C(=O)O)C4=O)ccc3c2)cc1 (stereo not given)	2 (≈ 3.46 µM)	2 (≈ 3.46 µM)	3 to 6	5810	9 to 10	830	> 64	2 (≈ 3.46 µM)	2 (≈ 3.46 µM)	2 (≈ 3.46 µM)	2 (≈ 3.46 µM)	2 (≈ 3.46 µM)	8 (≈ 13.8 µM)	2 (≈ 3.46 µM)	1690
O=C(O)C(Cc1c[nH]c2ccccc12)N1C(=O)/C(=C/c2ccc3cc(OCc4ccc(Br)cc4)ccc3c2)SC1=S (stereo not given)	4 (≈ 6.22 µM)	4 (≈ 6.22 µM)	3 to 6	3800	9 to 10	320	> 64	8 (≈ 12.4 µM)	4 (≈ 6.22 µM)	8 (≈ 12.4 µM)	4 (≈ 6.22 µM)	2 (≈ 3.11 µM)	4 (≈ 6.22 µM)	2 (≈ 3.11 µM)	780

— ChEMBL document CHEMBL4346701, “Synthesis and biological evaluation of tryptophan-derived rhodanine derivatives as PTP1B inhibitors and anti-bacterial agents” (Eur J Med Chem, 2019)
